Source: ChEMBL document CHEMBL4138113, “Novel propanamides as fatty acid amide hydrolase inhibitors” (Eur J Med Chem, 2017)
Calls of active or inactive are those of the source.

What was measured:
[1] = target: T1, Fatty-acid amide hydrolase 1 (Rattus norvegicus, UniProt P97612); assay: Inhibition of rat brain FAAH using [3H]AEA as substrate after 10 mins by liquid scintillation counting analysis
T1 sequence (P97612 whole entry): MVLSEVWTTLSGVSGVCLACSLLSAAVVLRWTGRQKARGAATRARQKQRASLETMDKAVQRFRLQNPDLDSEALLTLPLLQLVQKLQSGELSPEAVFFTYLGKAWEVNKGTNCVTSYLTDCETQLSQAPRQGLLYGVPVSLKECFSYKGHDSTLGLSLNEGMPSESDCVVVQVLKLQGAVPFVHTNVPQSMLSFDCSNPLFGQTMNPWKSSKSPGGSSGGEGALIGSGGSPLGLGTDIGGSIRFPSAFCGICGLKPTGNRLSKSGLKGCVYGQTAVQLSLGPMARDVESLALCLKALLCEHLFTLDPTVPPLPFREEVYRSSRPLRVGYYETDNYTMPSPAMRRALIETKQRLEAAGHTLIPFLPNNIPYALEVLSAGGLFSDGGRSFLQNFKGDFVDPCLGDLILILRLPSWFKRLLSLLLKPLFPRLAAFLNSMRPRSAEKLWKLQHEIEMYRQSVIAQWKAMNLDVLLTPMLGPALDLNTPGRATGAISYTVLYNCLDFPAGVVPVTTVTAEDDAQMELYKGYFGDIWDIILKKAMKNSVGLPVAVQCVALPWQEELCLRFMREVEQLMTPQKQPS
Method in brief: (§1)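 Rat (Wistar or Sprague-Dawley) brain homogenate without cerebella, washed and pre-incubated 15 min at 37 °C to clear endogenous substrate. Compound (in ethanol or DMSO) was mixed with 1 µg protein on ice in 10 mM Tris-HCl, 1 mM EDTA, pH 7.4. Reaction used 0.5 µM [3H]AEA with fatty acid-free BSA for 10 min at 37 °C. It was stopped with charcoal/HCl, and supernatant tritium was counted. ≥5 half-log concentrations, ≥3 experiments; maximum inhibition = 100 − fitted bottom.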

[2] = target: T2, Prostaglandin G/H synthase 2 (Homo sapiens) (UniProt P35354); assay: Inhibition of recombinant human COX2 using arachidonic acid/2-AG as substrate after 5 mins
T2 sequence (whole entry): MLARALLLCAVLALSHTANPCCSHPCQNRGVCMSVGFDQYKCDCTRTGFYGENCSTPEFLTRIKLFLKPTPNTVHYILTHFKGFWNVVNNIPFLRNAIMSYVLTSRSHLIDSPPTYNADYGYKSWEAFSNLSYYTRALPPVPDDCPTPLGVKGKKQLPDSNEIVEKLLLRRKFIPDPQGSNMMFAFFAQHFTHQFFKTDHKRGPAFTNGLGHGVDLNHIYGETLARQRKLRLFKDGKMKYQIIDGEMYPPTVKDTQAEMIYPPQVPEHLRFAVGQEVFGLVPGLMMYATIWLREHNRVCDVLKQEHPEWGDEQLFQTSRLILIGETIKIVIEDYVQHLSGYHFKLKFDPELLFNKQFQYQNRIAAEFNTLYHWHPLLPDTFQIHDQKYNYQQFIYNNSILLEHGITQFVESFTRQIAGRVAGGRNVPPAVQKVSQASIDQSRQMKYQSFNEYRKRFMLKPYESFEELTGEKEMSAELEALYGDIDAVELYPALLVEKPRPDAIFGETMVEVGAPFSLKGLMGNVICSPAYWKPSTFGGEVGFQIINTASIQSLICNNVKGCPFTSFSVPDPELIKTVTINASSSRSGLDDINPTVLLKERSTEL
Method in brief: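 Oxygen-electrode assay at room temperature in 0.1 M Tris-HCl, pH 7.4, with 1 µM haematin, 2 mM phenol, 5 mM EDTA and 10 µM (final) arachidonic acid or 2-AG. Compound in EtOH was added and a 5 min baseline recorded. The reaction was started with ovine COX-1 or human recombinant COX-2 (200 U), and oxygen consumption was read in 10 s blocks. Means ± SEM, n = 3-4.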

[3] = target: T3, Fatty-acid amide hydrolase 1 (Mus musculus, UniProt O08914); assay: Mixed-type inhibition of B6CBAF1/J mouse brain FAAH using [3H]AEA as substrate after 10 mins by Dixon plot analysis
T3 sequence (O08914 whole entry): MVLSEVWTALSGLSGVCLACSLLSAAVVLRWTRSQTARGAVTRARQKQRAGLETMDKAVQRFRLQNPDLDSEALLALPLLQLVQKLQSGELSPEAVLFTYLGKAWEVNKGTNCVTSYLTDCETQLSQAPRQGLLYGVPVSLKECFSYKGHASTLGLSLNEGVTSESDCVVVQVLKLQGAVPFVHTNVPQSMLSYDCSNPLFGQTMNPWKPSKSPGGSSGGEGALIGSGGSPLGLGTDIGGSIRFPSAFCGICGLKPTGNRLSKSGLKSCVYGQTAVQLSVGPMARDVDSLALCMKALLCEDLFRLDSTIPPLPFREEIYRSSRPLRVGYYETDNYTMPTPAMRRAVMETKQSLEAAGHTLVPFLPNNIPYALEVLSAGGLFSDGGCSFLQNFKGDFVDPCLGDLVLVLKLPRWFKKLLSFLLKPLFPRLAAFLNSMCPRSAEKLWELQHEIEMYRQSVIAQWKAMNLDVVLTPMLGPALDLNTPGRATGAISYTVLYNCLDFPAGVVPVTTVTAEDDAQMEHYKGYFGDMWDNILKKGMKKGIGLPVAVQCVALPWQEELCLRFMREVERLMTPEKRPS
Method in brief: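 Kinetic study in brain homogenate from male B6CBAF1/J mice (0.3 µg protein per assay). [3H]AEA hydrolysis ran for 10 min at 37 °C in Tris-EDTA buffer, pH 7.4, with the AEA:fatty acid-free BSA ratio held at 1:~4.5. Products were separated on charcoal and counted by scintillation. Competitive, mixed-type and non-competitive fits were compared by Akaike's criterion.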

[4] = target: T4, Fatty-acid amide hydrolase 1 (Rattus norvegicus) (UniProt P97612); assay: Inhibition of rat brain FAAH at 0.3 to 100 uM using [3H]AEA as substrate after 10 mins by liquid scintillation counting analysis relative to control; method in brief: as §1
T4 sequence (whole entry): T1 sequence (P97612 whole entry)

Compound	IC50 ([1]; read-out: IC50) [nM]	IC50 ([1]; read-out: pIC50 (converted)) [nM]	inhibition [2]	Ki [3] [nM]	Imax [4] [%]
CC(C(=O)Nc1ncccc1Cl)c1ccc(Nc2ccnc(C(F)(F)F)c2)cc1 (stereo not given)	58	57.5	inactive	3000	100
Cc1cccnc1NC(=O)C(C)c1ccc(Nc2ccnc(C(F)(F)F)c2)cc1 (stereo not given)	590	589	inactive	6300	100
